Reference: ChEMBL document CHEMBL1250501, “Anti-tubercular agents. Part 5: synthesis and biological evaluation of benzothiadiazine 1,1-dioxide based congeners” (Eur J Med Chem, 2010)
Converted amounts (≈) assume the structure as drawn.

Assays:
[1] = test system: Mycobacterium tuberculosis; test: Antimycobacterial activity against Mycobacterium tuberculosis H37Rv after 3 to 4 weeks by broth microdilution assay; format: functional
How it was run: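 MIC by broth microdilution on compounds active in a single-concentration primary screen. Plates incubated 3–4 weeks at 37 °C in a CO₂ incubator. Wells read visually for absence of growth turbidity.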

[2] = test system: Mycobacterium tuberculosis; test: Antimycobacterial activity against Mycobacterium tuberculosis H37Rv infected in BALB/c mouse lung assessed as reduction of bacterial load at 10 mg/kg, po administered 1 week after infection measured after 4 weeks; format: functional
How it was run: (§1)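 Female BALB/c mice, 6 weeks old, 20–22 g, acclimatised one week. Infected intranasally with about 1.5 × 10⁶ CFU of H37Rv grown 10 days in 7H9/ADC. Treatment began 1 week post-infection, given orally in 50% PEG in water, for 4 weeks. Lungs and spleens homogenised in saline with 0.05% Tween 80. Duplicate 10-fold dilutions plated on 7H10/OADC, 37 °C, 5% CO₂, 4–6 weeks. Result expressed as log₁₀ CFU per organ versus untreated controls.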

[3] = Cytotoxicity against mouse AML-12 cells assessed as cell viability at 2 ug/ml after 24 hrs by MTT assay; format: cell-based; conditions: read-out: Activity
How it was run: (§2)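 AML-12 hepatocytes in 96-well format, in DMEM with 10% FCS. Exposed to test material at 2–100 µg/mL for 24 h at 37 °C in CO₂. MTT then added for 3 h and formazan formation read. Percentage cytotoxicity calculated relative to untreated cells.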

[4] = Cytotoxicity against mouse AML-12 cells assessed as cell viability at 5 ug/ml after 24 hrs by MTT assay; format: cell-based; conditions: read-out: Activity; how it was run: as §2
[5] = Cytotoxicity against mouse AML-12 cells assessed as cell viability at 10 ug/ml after 24 hrs by MTT assay; format: cell-based; conditions: read-out: Activity; how it was run: as §2
[6] = Cytotoxicity against mouse AML-12 cells assessed as cell viability at 25 ug/ml after 24 hrs by MTT assay; format: cell-based; conditions: read-out: Activity; how it was run: as §2
[7] = Cytotoxicity against mouse AML-12 cells assessed as cell viability at 50 ug/ml after 24 hrs by MTT assay; format: cell-based; conditions: read-out: Activity; how it was run: as §2
[8] = Cytotoxicity against mouse AML-12 cells assessed as cell viability at 100 ug/ml after 24 hrs by MTT assay; format: cell-based; conditions: read-out: Activity; how it was run: as §2
[9] = test system: Mycobacterium tuberculosis; test: Antimycobacterial activity against Mycobacterium tuberculosis H37Rv infected in BALB/c mouse lung assessed as reduction of bacterial load at 25 mg/kg, po administered 1 week after infection measured after 4 weeks; format: functional; how it was run: as §1
[10] = test system: Mycobacterium tuberculosis; test: Antimycobacterial activity against Mycobacterium tuberculosis H37Rv infected in BALB/c mouse spleen assessed as reduction of bacterial load at 25 mg/kg, po administered 1 week after infection measured after 4 weeks; format: functional; how it was run: as §1

Work on `CO[C@H]1/C=C/O[C@@]2(C)Oc3c(C)c(O)c4c(O)c(c(/C=N/N5CCN(C)CC5)c(O)c4c3C2=O)NC(=O)/C(C)=C\C=C\[C@H](C)[C@H](O)[C@@H](C)[C@@H](O)[C@@H](C)[C@H](OC(C)=O)[C@@H]1C` [RIFAMPIN] yielded an MIC [1] of 0.25 µg/mL (≈ 0.304 µM) and a log10cfu [2] of 3.8.
Compound `O=[N+]([O-])c1ccc(/C=N/NC2=NS(=O)(=O)c3ccccc3N2c2ccccc2)o1` has a viability at 24 h, 2 ug/ml [3] of 2.4%, a viability at 24 h, 5 ug/ml [4] of 9% and a viability at 24 h, 10 ug/ml [5] of 9.1%. For the same compound, the viability at 24 h, 25 ug/ml [6] was 8.5%, the viability at 24 h, 50 ug/ml [7] was 8.7% and the viability at 24 h, 100 ug/ml [8] was 14.9%. It also gave a log10cfu [9] of 4.8 and a log10cfu [10] of 2.
